Experimental data as given in ChEMBL document CHEMBL1143777, “Synthesis of some bioactive 2-bromo-5-methoxy-N'-[4-(aryl)-1,3-thiazol-2-yl]benzohydrazide derivatives” (2007).
Converted amounts (≈) assume the structure as drawn.

Key:
Mus musculus [1] = assay: Analgesic activity against acetic acid-induced writhing in Swiss Albino mouse assessed as protection at 50 mg/kg, po; format: functional
How it was run: (§1)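 Mice were dosed with the test agent or diclofenac sodium (2.5 mg/kg). One hour later, writhing was induced by ip injection of 0.6% acetic acid in distilled water at 10 ml/kg. Writhes were counted for 15 min right after the acetic acid injection, and percentage protection was calculated.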

MOLT-4 = assay: Antiproliferative activity against MOLT4 cells after 48 hrs; format: functional; details: Homo sapiens, MOLT-4, 48 h
How it was run: (§2)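 This was the NCI 60-cell-line panel (lung, colon, melanoma, renal, ovarian, CNS, leukemia), with compounds tested over a five-dose range.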

[2] = Antiproliferative activity against NCI-H cells assessed as growth at 100 uM after 48 hrs; format: functional; details: Homo sapiens, read-out: Activity
How it was run: (§3)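 This was the NCI primary three-cell-line, one-dose screen (lung NCI-H, breast MCF-7, CNS SF-268). Cells were inoculated on preincubated microtiter plates, and the agent was added at a single concentration. Cultures were incubated for 48 h. The endpoint was determined with sulphorhodamine B protein staining, with negative growth values indicating cell kill.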

RPMI-8226 = assay: Antiproliferative activity against RPMI8226 cells after 48 hrs; format: functional; details: Homo sapiens, RPMI-8226, 48 h; how it was run: as §2
Aspergillus flavus = assay: Antifungal activity against Aspergillus flavus by serial plate dilution method; format: functional
SF-268 = assay: Antiproliferative activity against SF268 cells assessed as growth at 100 uM after 48 hrs; format: functional; details: Homo sapiens, SF-268, 48 h; read-out: Activity; how it was run: as §3
Trichophyton benhamiae = assay: Antifungal activity against Trichophyton mentagrophytes by serial plate dilution method; format: functional, Arthroderma benhamiae
Staphylococcus aureus = assay: Antibacterial activity against Staphylococcus aureus by disc diffusion method; format: functional
Talaromyces marneffei = assay: Antifungal activity against Penicillium marneffei by serial plate dilution method; format: functional
Klebsiella pneumoniae = assay: Antibacterial activity against Klebsiella pneumoniae by disc diffusion method; format: functional
Aspergillus fumigatus = assay: Antifungal activity against Aspergillus fumigatus by serial plate dilution method; format: functional
SR = assay: Antiproliferative activity against SR cells after 48 hrs; format: functional; details: Homo sapiens; how it was run: as §2
MCF7 = assay: Antiproliferative activity against MCF7 cells assessed as growth at 100 uM after 48 hrs; format: functional; details: Homo sapiens, MCF7, 48 h; read-out: Activity; how it was run: as §3
Pseudomonas aeruginosa = assay: Antibacterial activity against Pseudomonas aeruginosa by disc diffusion method; format: functional
Escherichia coli = assay: Antibacterial activity against Escherichia coli by disc diffusion method; format: functional
Mus musculus [3] = assay: Analgesic activity against acetic acid-induced writhing in Swiss Albino mouse assessed as protection at 2.5 mg/kg, po; format: functional; how it was run: as §1
[4] = read-out: LC50 (the source's name)

Row | MIC (Aspergillus flavus) | MIC (Trichophyton benhamiae) | MIC (Staphylococcus aureus) | MIC (Talaromyces marneffei) | MIC (Klebsiella pneumoniae) | MIC (Aspergillus fumigatus) | MIC (Pseudomonas aeruginosa) | SMILES | Activity (Mus musculus [1]) | growth at 100 µM [2] | growth at 100 µM (SF-268) | growth at 100 µM (MCF7) | also measured
1 | 50 µg/mL (≈ 114 µM) | 50 µg/mL (≈ 114 µM) |  |  |  |  | 50 µg/mL (≈ 114 µM) | COc1ccc(Br)c(C(=O)NNc2nc(-c3ccc(Cl)cc3)cs2)c1 | 43.75% |  |  |  | 
2 | 50 µg/mL (≈ 114 µM) | 12.5 µg/mL (≈ 28.4 µM) |  | 12.5 µg/mL (≈ 28.4 µM) | 50 µg/mL (≈ 114 µM) | 12.5 µg/mL (≈ 28.4 µM) |  | COc1ccc(Br)c(C(=O)NNc2nc(-c3ccnc(Cl)c3)cs2)c1 | 37.5% | 95% | 111% | 87% | 
3 | 12.5 µg/mL (≈ 28.7 µM) |  | 50 µg/mL (≈ 115 µM) |  | 12.5 µg/mL (≈ 28.7 µM) | 50 µg/mL (≈ 115 µM) | 6.25 µg/mL (≈ 14.3 µM) | COc1ccc(Br)c(C(=O)NNc2nc(-c3ccc(O)c(O)c3)cs2)c1 | 12.5% | 101% | 111% | 86% | MIC (Escherichia coli): 50 µg/mL (≈ 115 µM)

More lines, now with the values behind:

Row | SMILES | MIC (Aspergillus flavus) | MIC (Trichophyton benhamiae) | MIC (Staphylococcus aureus) | MIC (Talaromyces marneffei) | MIC (Klebsiella pneumoniae) | MIC (Aspergillus fumigatus) | MIC (Pseudomonas aeruginosa) | Activity (Mus musculus [1]) | growth at 100 µM [2] | growth at 100 µM (SF-268) | growth at 100 µM (MCF7) | also measured
4 | COc1ccc(Br)c(C(=O)NNc2nc(-c3ccccc3)cs2)c1 |  |  |  |  |  |  |  | 12.5% |  |  |  | 
5 | COc1ccc(Br)c(C(=O)NNc2nc(-c3ccc(O)c(C(N)=O)c3)cs2)c1 | 60 µg/mL (≈ 130 µM) | 12.5 µg/mL (≈ 27 µM) | 12.5 µg/mL (≈ 27 µM) | 12.5 µg/mL (≈ 27 µM) | 12.5 µg/mL (≈ 27 µM) | 12.5 µg/mL (≈ 27 µM) |  | 56.25% | 17% | 55% | 19% | GI50 (MOLT-4): 22.6 µM; TGI (MOLT-4): 57 µM; CC50 (MOLT-4; [4]): ≥ 100 µM; GI50 (RPMI-8226): 27.9 µM; TGI (RPMI-8226): 92.5 µM; CC50 (RPMI-8226; [4]): ≥ 100 µM; GI50 (SR): 29.8 µM; TGI (SR): ≥ 100 µM; CC50 (SR; [4]): ≥ 100 µM
6 | COc1ccc(-c2csc(NNC(=O)c3cc(OC)ccc3Br)n2)cc1 |  |  |  |  |  | 50 µg/mL (≈ 115 µM) | 50 µg/mL (≈ 115 µM) | 25% |  |  |  | 
7 | COc1ccc(Br)c(C(=O)NNc2nc(-c3cc4cc(Br)ccc4oc3=O)cs2)c1 |  | 12.5 µg/mL (≈ 22.7 µM) | 50 µg/mL (≈ 90.7 µM) | 12.5 µg/mL (≈ 22.7 µM) |  | 10 µg/mL (≈ 18.1 µM) |  | 50% |  |  |  | 
8 | CCC(C)n1ncn(-c2ccc(N3CCN(c4ccc(OC[C@H]5CO[C@](Cn6cncn6)(c6ccc(Cl)cc6Cl)O5)cc4)CC3)cc2)c1=O (stereo not given in full) [ITRACONAZOLE] | < 16 µg/mL | < 16 µg/mL |  | < 16 µg/mL |  | < 16 µg/mL |  |  |  |  |  | 
9 | O=C([O-])Cc1ccccc1Nc1c(Cl)cccc1Cl.[Na+] [DICLOFENAC SODIUM] |  |  |  |  |  |  |  |  |  |  |  | Activity (Mus musculus [3]): 62.5%
10 | COc1ccc(Br)c(C(=O)NNc2nc(-c3cc4ccccc4oc3=O)cs2)c1 |  |  | 50 µg/mL (≈ 106 µM) | 12.5 µg/mL (≈ 26.5 µM) |  |  |  | 37.5% |  |  |  | MIC (Escherichia coli): 50 µg/mL (≈ 106 µM)
